ChEMBL document CHEMBL1133454, “Structure-activity studies of reduced-size gonadotropin-releasing hormone agonists derived from the sequence of an endothelin antagonist” (J Med Chem, 2000)
Square brackets hold non-standard residues; d marks the D form. Peptide text beside a SMILES is read from it. * marks the point of attachment. X1 = CC(C)C[C@@H](C(=O)*)N1C(=O)N[C@H](Cc2c[nH]c3ccccc23)C1=O

target: T1, Gonadotropin-releasing hormone receptor (Rattus norvegicus, UniProt P30969); test: Inhibition constant for the displacement of specific binding of [125I][D-Lys6]-GnRH (Kd=177 pM) bound to rat pituitary membranes; No significant binding at 10 uM; type: cell membranes, Membrane
T1 sequence (P30969 whole entry): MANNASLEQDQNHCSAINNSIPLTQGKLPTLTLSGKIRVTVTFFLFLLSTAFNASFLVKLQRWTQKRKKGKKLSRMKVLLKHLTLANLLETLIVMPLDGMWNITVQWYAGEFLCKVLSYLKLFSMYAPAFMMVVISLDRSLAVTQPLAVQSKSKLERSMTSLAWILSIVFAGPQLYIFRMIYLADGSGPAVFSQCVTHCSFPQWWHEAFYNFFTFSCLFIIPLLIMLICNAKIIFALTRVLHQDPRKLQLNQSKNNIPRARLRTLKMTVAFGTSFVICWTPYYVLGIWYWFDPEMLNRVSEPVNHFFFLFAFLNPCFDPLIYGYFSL
Summary of the method: (§1)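 Membranes from proestrous Wistar-derived rat pituitaries (25 μg protein/tube) incubated 90 min at 4 °C with 23.5 pM 125I-[D-Lys6]GnRH plus increasing unlabeled peptide (up to 10 μM, DMSO ≤1%) in 10 mM Tris-HCl/0.1% BSA. Filtration on GF/C, gamma counting. Nonspecific binding from 1 μM [D-Lys6]GnRH. Ki fitted from displacement curves; two experiments in triplicate, mean ± SEM.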

For `CC[C@H](C)[C@H](N)C(=O)N[C@H](C(=O)N[C@@H](Cc1ccccc1)C(=O)N[C@H](Cc1c[nH]c2ccccc12)C(=O)N[C@@H](CC(C)C)C(=O)N[C@@H](CC(=O)O)C(=O)O)[C@@H](C)CC`, the Ki was “Not Active”.
In the case of `CC[C@H](C)[C@H](N)C(=O)N[C@H](C(=O)N[C@@H](Cc1c[nH]cn1)C(=O)N[C@H](Cc1c[nH]c2ccccc12)C(=O)N[C@@H](CC(C)C)C(=O)N[C@@H](CC(=O)O)C(=O)O)[C@@H](C)CC`, the Ki is reported as “Not Active”.

target: T1, Gonadotropin-releasing hormone receptor; test: Inhibition constant for the displacement of specific binding of [125I][D-Lys6]-GnRH (Kd=177 pM) bound to rat pituitary membranes; type: cell membranes, Membrane; summary of the method: as §1

Going from `CC[C@H](C)[C@H](N)C(=O)N[C@H](C(=O)N[C@@H](Cc1c[nH]c2ccccc12)C(=O)N[C@H](Cc1c[nH]cn1)C(=O)N[C@@H](CC(C)C)C(=O)N[C@@H](CC(=O)O)C(=O)O)[C@@H](C)CC` to `CC[C@H](C)[C@H](N)C(=O)N[C@H](C(=O)N[C@@H](Cc1c[nH]c2ccccc12)C(=O)N[C@H](Cc1ccccc1)C(=O)N[C@@H](CC(C)C)C(=O)N[C@@H](CC(=O)O)C(=O)O)[C@@H](C)CC`, the Ki rises from 0.5 µM to 8 µM (16-fold).

Compared with `CC[C@H](C)[C@H](N)C(=O)N[C@H](C(=O)N[C@@H](Cc1c[nH]c2ccccc12)C(=O)N[C@H](Cc1c[nH]c2ccccc12)C(=O)N[C@@H](CC(C)C)C(=O)N[C@@H](CC(=O)O)C(=O)O)[C@@H](C)CC`, `CC[C@H](C)[C@H](N)C(=O)N[C@H](C(=O)N[C@@H](Cc1c[nH]c2ccccc12)C(=O)N[C@@H](Cc1c[nH]c2ccccc12)C(=O)N[C@@H](CC(C)C)C(=O)N[C@@H](CC(=O)O)C(=O)O)[C@@H](C)CC` is 5.7-fold higher in Ki: 0.7 µM for the first, 4 µM for the second.

Compared with `CC[C@H](C)[C@H](N)C(=O)N[C@H](C(=O)N[C@@H](Cc1c[nH]c2ccccc12)C(=O)N[C@H](C)C(=O)N[C@@H](CC(C)C)C(=O)N[C@@H](CC(=O)O)C(=O)O)[C@@H](C)CC`, `CC[C@H](C)[C@H](NC(=O)[C@H](CC(=O)O)NC(=O)[C@H](CC(C)C)NC(=O)[C@H](N)Cc1c[nH]c2ccccc12)C(=O)N[C@H](C(=O)N[C@@H](Cc1c[nH]c2ccccc12)C(=O)O)[C@@H](C)CC` is lower in Ki: over 10 µM for the first, 8 µM for the second. The second binds more tightly here.

`CC[C@H](C)[C@H](NC(=O)[C@H](CCCNC(=N)N)NC(=O)[C@H](CC(C)C)NC(=O)[C@@H](Cc1c[nH]c2ccccc12)NC(C)=O)C(=O)N[C@H](C(=O)N[C@@H](Cc1c[nH]c2ccccc12)C(=O)O)[C@@H](C)CC` and `CC[C@H](C)[C@H](NC(=O)[C@H](CC(=O)O)NC(=O)[C@H](CC(C)C)NC(=O)[C@@H](Cc1c[nH]c2ccccc12)NC(C)=O)C(=O)N[C@H](C(=O)N[C@@H](Cc1c[nH]c2ccccc12)C(=O)O)[C@@H](C)CC` (Ac-[dW]LDIIW-OH) are within 1.5-fold of each other in Ki: 2 µM for the first, 1.9 µM for the second.

Going from `CC[C@H](C)[C@@H]1NC(=O)CSC[C@@H](C(=O)O)NC(=O)[C@H](CC(C)C)NC(=O)[C@@H](Cc2c[nH]c3ccccc23)NC(=O)[C@H](Cc2c[nH]c3ccccc23)NC(=O)[C@H]([C@@H](C)CC)NC1=O` to `CC[C@H](C)[C@@H]1NC(=O)[C@H](CC(=O)O)NC(=O)[C@H](CC(C)C)NC(=O)[C@@H](Cc2c[nH]c3ccccc23)NC(=O)[C@H](Cc2c[nH]c3ccccc23)NC(=O)[C@H]([C@@H](C)CC)NC1=O`, the Ki rises from 0.32 µM to 0.7 µM (2.2-fold). The first binds more tightly here.

`CC[C@H](C)[C@H](NC(=O)[C@H](CC(=O)O)NC(=O)[C@H](CC(C)C)N1C(=O)N[C@H](Cc2c[nH]c3ccccc23)C1=O)C(=O)N[C@H](C(=O)N[C@@H](Cc1c[nH]c2ccccc12)C(=O)O)[C@@H](C)CC` (X1-DIIW-OH) was tested, and the Ki was 0.23 µM.

target: T2, Endothelin receptor (Rattus norvegicus, UniProt P26684+P21451); test: Inhibition constant for the displacement of specific binding of [125I]-ET (Kd=2 nM) bound to rat pituitary membrane; type: tissue-based, Pituitary gland
T2 sequence (P26684 whole entry): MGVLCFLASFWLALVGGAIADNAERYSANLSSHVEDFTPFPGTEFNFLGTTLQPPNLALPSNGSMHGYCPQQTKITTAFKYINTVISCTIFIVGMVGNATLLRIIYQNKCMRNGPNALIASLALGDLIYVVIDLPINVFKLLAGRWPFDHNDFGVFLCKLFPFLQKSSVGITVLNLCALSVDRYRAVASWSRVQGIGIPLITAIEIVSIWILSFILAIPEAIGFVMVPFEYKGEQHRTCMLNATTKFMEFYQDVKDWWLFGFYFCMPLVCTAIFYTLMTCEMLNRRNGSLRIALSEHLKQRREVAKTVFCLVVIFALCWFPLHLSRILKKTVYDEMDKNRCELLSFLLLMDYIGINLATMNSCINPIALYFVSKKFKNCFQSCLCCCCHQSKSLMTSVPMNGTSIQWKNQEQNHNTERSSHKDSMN
T2 sequence (P21451 whole entry): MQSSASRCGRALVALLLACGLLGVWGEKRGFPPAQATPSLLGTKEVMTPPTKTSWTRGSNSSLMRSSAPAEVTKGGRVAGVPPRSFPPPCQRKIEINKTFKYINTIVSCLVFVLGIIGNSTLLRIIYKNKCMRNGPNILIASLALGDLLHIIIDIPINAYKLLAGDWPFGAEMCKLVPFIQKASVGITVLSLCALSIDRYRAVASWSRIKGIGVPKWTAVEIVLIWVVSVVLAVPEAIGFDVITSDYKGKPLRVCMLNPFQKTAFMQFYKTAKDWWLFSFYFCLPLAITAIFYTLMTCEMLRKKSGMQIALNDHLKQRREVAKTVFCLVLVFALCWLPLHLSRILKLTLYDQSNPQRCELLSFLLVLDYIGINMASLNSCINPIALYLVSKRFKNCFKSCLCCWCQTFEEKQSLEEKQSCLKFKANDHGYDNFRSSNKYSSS

In order of rising Ki:
1. CC[C@H](C)[C@H](NC(=O)[C@H](CC(=O)O)NC(=O)[C@H](CC(C)C)N1C(=O)N[C@H](Cc2c[nH]c3ccccc23)C1=O)C(=O)N[C@H](C(=O)N[C@@H](Cc1c[nH]c2ccccc12)C(=O)O)[C@@H](C)CC (X1-DIIW-OH)  6 µM
2. CC[C@H](C)[C@H](NC(=O)[C@H](CC(=O)O)NC(=O)[C@H](CC(C)C)NC(=O)[C@H](N)Cc1c[nH]c2ccccc12)C(=O)N[C@H](C(=O)N[C@@H](Cc1c[nH]c2ccccc12)C(=O)O)[C@@H](C)CC  55 µM
